Results collected from several papers.
Protocols differ between the studies behind these lines.
Cell line: HL-60
Effect on: cell growth or viability

SMILES | test | conditions | IC50
O=C(Nc1nnc(-c2cc3ccccc3[nH]2)s1)c1cc2c([nH]c3ccccc32)c(-c2ccc(F)cc2)n1 | MTT | 72 h | 9.85 µM
N[C@@H](CC(=O)N1CCN(C(c2ccc(F)cc2)c2ccc(F)cc2)CC1)C(=O)N1Cc2ccccc2C1 | ATP luminescence | 48 h | 2.71 µM
COc1cccc2c1C(=O)c1c(O)c3c(c(O)c1C2=O)C[C@@](O)(C(=O)CO)C[C@@H]3O[C@H]1C[C@H](N)[C@H](O)[C@H](C)O1 | MTT | 72 h | 1.08 µM
COc1cc(/C=C/C(=O)CC(=O)/C=C/c2ccc(O)c(OC)c2)ccc1O | resazurin | 72 h, dark | 4.1 µM
CN1c2ccccc2C(=O)N2[C@H](C(=O)Nc3ccc(/C=C/C(=O)NO)cc3)Cc3c([nH]c4ccccc34)[C@@H]12 | – | – | 0.63 µM
CC[C@@H](C)[C@H](N)C(=O)N1Cc2ccccc2C1 | ATP luminescence | 48 h | 2.14 µM
COc1cc(Nc2nccc(-c3cnn4nc(OC)ccc34)n2)cc(C(F)(F)F)c1 | ATP luminescence | – | 0.21 µM
COc1ccc(C(=O)CC(=O)c2ccc(C(C)(C)C)cc2)cc1 | – | dark | ~30 µM
COc1ccc(C(=O)c2ccccc2)c(O)c1 | resazurin | 72 h, dark | ~120 µM
CCCON(Cc1ccc(C(=O)NO)cc1)C(=O)Nc1ccc(N(C)C)cc1 | ATP luminescence | 72 h | 12.9 µM
COc1ccc(-c2nc(C(=O)Nc3nnc(-c4cc5ccccc5[nH]4)s3)cc3c2[nH]c2ccccc23)cc1 | MTT | 72 h | 3.83 µM
O=c1[nH]c(=S)n(Cc2ccc(Cl)cc2CNCC(F)(F)F)c2cc[nH]c12 | – | – | 1.3 µM
